Measured values from ChEMBL document CHEMBL1125811, “Potential antitumor agents. 63. Structure-activity relationships for side-chain analogues of the colon 38 active agent 9-oxo-9H-xanthene-4-acetic acid” (J Med Chem, 1991).

Key:
Mus musculus [1] = species: Mus musculus; assay: Ability to cause early haemorrhagic necrosis of colon 38 tumors in mice.; assay type: functional; set-up: concentration or dose not given beside the values
Procedure, shortened: (§1)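 Colon 38 fragments implanted s.c. in BDF1 mice and grown to 4-8 mm diameter. Single i.p. dose of sodium salt in water, escalated in 1.5-fold steps up to 750 mg/kg or the maximum nonlethal dose. Triplicate testing, groups of five mice. Tumors excised after 24 h, formalin-fixed, H&E-stained and scored histologically: ++ for 90-100% necrosis, + for 50-90%, - for consistently <50%.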

Mus musculus [2] = assay: Optimal dose to achieve the level of activity cited in colon 38 tumors after intraperitoneal administration in mice.; assay type: functional
Procedure, shortened: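 BDF1 mice bearing s.c. colon 38 tumors (4-8 mm) given a single i.p. dose of sodium salt in water. Full dose profile run at 1.5-fold intervals. Tumors removed at 24 h for histological necrosis scoring. Optimal dose is the minimum dose in mg/kg reaching the cited activity level.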

[3] = Relative measure of lipophilicity was determined by using 4'-(9-acridinylamino)-methanesulfonanilide as internal standard; assay type: physicochemical; details: octanol/water
Procedure, shortened: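 Rm determined by liquid-liquid chromatography, with AMSA as internal standard.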

[4] = Range of dose (highest nontoxic to minimum effective) over which 50-90% necrosis was achieved in mice; set-up: unit not given here
Procedure, shortened: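 Single i.p. dose of sodium salt in water to BDF1 mice bearing s.c. colon 38 tumors. Doses escalated 1.5-fold. Tumor necrosis read histologically at 24 h. Range recorded from highest nontoxic to minimum effective dose giving 50-90% necrosis, only where activity occurred at more than one dose level.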

Mus musculus [5] = species: Mus musculus; assay: The compound was evaluated for its ability to cause early haemorrhagic necrosis of colon 38 tumors in mice; Value ranges from 50-90%; assay type: functional; procedure, shortened: as §1

Row | SMILES | Rm [3] | Activity (Mus musculus [1]) [%] | OD (Mus musculus [2]) [mg/kg] | Range [4] | Activity (Mus musculus [5]) [%]
1 | Cc1cccc2c(=O)c3cccc([C@H](C)C(=O)O)c3oc12 | – | >90 | 65 | – | –
2 | Cc1cccc2c(=O)c3cccc(C(C)C(=O)O)c3oc12 (configuration not stated) | 0.88 | >90 | 150 | 150 | –
3 | Cc1cccc2c(=O)c3cccc([C@@H](C)C(=O)O)c3oc12 | – | >90 | 220 | 220 | –
4 | NC(C(=O)O)c1cccc2c(=O)c3ccccc3oc12 (configuration not stated) | -0.53 | – | 750 | – | 90
5 | Cc1ccc2c(=O)c3cccc(CC(=O)O)c3oc2c1C [VADIMEZAN] | 0.49 | >90 | 30 | 30 | –
6 | O=C(O)C(O)c1cccc2c(=O)c3ccccc3oc12 (configuration not stated) | 0.04 | – | 750 | – | 90
7 | O=C(Cc1cccc2c(=O)c3ccccc3oc12)NS(=O)(=O)c1ccccc1 | 0.51 | <50 | 750 | – | –
8 | COC(C(=O)O)c1cccc2c(=O)c3ccccc3oc12 (configuration not stated) | 0.49 | <50 | 750 | – | –
9 | O=C(O)C(F)c1cccc2c(=O)c3ccccc3oc12 (configuration not stated) | 0.75 | <50 | 750 | – | –
10 | CC(C(=O)O)c1cccc2c(=O)c3ccccc3oc12 (configuration not stated) | 0.85 | >90 | 500 | 500 | –

Now from value to compound, other results behind:

Row | Rm [3] | SMILES | Activity (Mus musculus [1]) [%] | OD (Mus musculus [2]) [mg/kg] | Range [4] | Activity (Mus musculus [5]) [%]
11 | -0.59 | O=c1c2ccccc2oc2c(CS(=O)(=O)O)cccc12 | <50 | 330 | – | –
12 | 0.7 | O=C(O)CCc1cccc2c(=O)c3ccccc3oc12 | – | 500 | – | 90
13 | -0.27 | CN(C)CCNC(=O)Cc1cccc2c(=O)c3ccccc3oc12 | – | 750 | – | 90
14 | -0.24 | CN(C)CCOC(=O)Cc1cccc2c(=O)c3ccccc3oc12 | – | 330 | – | 90
15 | -0.48 | O=c1c2ccccc2oc2c(CP(=O)(O)O)cccc12 | <50 | 750 | – | –
16 | -0.04 | CCOP(=O)(O)Cc1cccc2c(=O)c3ccccc3oc12 | <50 | 750 | – | –
17 | -0.2 | N=C(N)SCc1cccc2c(=O)c3ccccc3oc12 | <50 | 220 | – | –
18 | 0.64 | O=C(O)Cc1cccc2c(=O)c3ccccc3oc12 | >90 | 220 | – | –
19 | 0.21 | O=C(O)COc1cccc2c(=O)c3ccccc3oc12 | <50 | 750 | – | –
20 | 0.49 | O=C(O)c1cccc2c(=O)c3ccccc3oc12 | <50 | 220 | – | –
